Compound activity deposited in PubChem by The Scripps Research Institute Molecular Screening Center.
HCV NS3 hel inh: inhibitors of Hepatitis C virus NS3 helicase; NS3 helicase DNA unwinding, Cy5 molecular beacon fluorescence; hit rate 0.56% among 290,000; inhibition, % at 10.9 µM;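 active means inhibition above the mean of all tested compounds plus 3 SD, set per campaign, cut at about 35% in these data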
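System: NS3 helicase fragment of HCV / Schedule: 1 h at 25 °C / Control set: DMSO alone as 0% and 110 µM thioflavine S as 100% / Reagent: Cy5/quencher beacon DNA duplex and ATP to start / Technique: Cy5 fluorescence / Replication: singlicate / Evaluation: % inhibition of end-to-start signal ratio versus controls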
ZTA counter: counter-screen for EBNA-1 inhibitors: inhibitors of Epstein-Barr virus ZTA | P03206 | ZTA-DNA binding, fluorescence polarization | inhibition, % at 11 µM | hit rate 0.15% among 320,000 | AID 2234; in the data active means inhibition above about 33%
Target sequence (P03206 whole entry, looked up): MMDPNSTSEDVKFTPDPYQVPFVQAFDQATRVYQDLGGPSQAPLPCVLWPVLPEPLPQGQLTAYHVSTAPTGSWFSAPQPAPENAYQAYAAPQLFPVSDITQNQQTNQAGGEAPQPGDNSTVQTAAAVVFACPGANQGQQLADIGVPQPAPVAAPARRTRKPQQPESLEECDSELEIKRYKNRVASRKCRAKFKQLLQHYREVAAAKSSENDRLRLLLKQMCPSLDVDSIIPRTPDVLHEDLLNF
EBNA-1 inhibitor: blocks EBNA-1 binding to DNA; inhibition, % at 14.8 µM; hit rate 0.34% among 300,000; AID 1950; EBNA-1 DNA binding, fluorescence polarization; in the data active means inhibition above about 28%
PP1 counter: PP1-alpha (human) inhibition in PP5 counter-screen. P62136. inhibition, % at 6.7 µM. purified PP1alpha, OMFP fluorescence. hit rate 0.9% among 320,000;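 active means inhibition above the mean inhibition of all tested compounds plus 3 SD, computed separately for each screening campaign, cut at about 15% in these data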
core dimer inh: blocks dimerization of HCV core protein. TR-FRET GST/Flag-core106 dimerization, 1536-well. inhibition, % at 5 µM. hit rate 0.33% among 300,000;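 active means inhibition above the mean of all tested compounds plus 3 SD, set per screening campaign, cut at about 45% in these data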
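Assay system: tagged HCV core106 pair (GST and Flag); medium: KF-containing HEPES buffer, pH 7.45, DTT, CHAPS, BSA; also added: Eu donor and XL665 acceptor anti-tag antibodies; dosing: 5 µM single dose; timing: compound-protein-antibody incubation 4 h at 22.5 °C; signal: TR-FRET 671 and 617 nm emission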
NS3 hel confirm: HCV NS3 helicase inhibition, confirmation assay. hit rate 31% among 1,600. NS3 helicase DNA unwinding, Cy5 molecular beacon fluorescence. inhibition, % at 10.9 µM. shares compounds with HCV NS3 hel inh. AID 1943;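 active means inhibition above the mean of all tested compounds plus 3 SD, cutoff set per campaign, cut at about 36% in these data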
FID counter trip: displaces DNA intercalator in HCV helicase counter-screen | DNA fluorescent intercalator displacement, fluorescence | inhibition, % at 7.9 µM | AID 1945 | shares compounds with HCV NS3 hel inh | hit rate 4% among 1,600; in the data active means inhibition above about 37%;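 further: higher means more displacement of ethidium bromide from the DNA hairpin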
DNA FID DR: displaces fluorescent intercalator from DNA, HCV helicase counter-screen; AID 2172; IC50, µM; shares compounds with HCV NS3 hel inh; 120 tested, under 10 active; fluorescent intercalator displacement from DNA, fluorescence; call rule not given here
A number is an active result; ! = repeats disagree. Hits are enriched below; roughly 1.9% of the tested compounds scored in any of these assays.

Screening CC1CCc2c(sc(/N=C/c3ccco3)c2C(N)=O)C1 (stereo not given) returned HCV NS3 hel inh 37, ZTA counter inactive, EBNA-1 inhibitor inactive, PP1 counter inactive, core dimer inh inactive, NS3 hel confirm inactive and FID counter trip inactive.
Screening CS(=O)(=O)N1CCC(C(=O)Nc2ccccc2Br)CC1 returned HCV NS3 hel inh inactive, ZTA counter inactive, EBNA-1 inhibitor inactive, PP1 counter inactive and core dimer inh inactive.
For COc1ccc(C2C(C#N)=C(N)OC(C(C)(C)C)=C2C#N)cc1OC (stereo not given) the results were HCV NS3 hel inh inactive, ZTA counter inactive, EBNA-1 inhibitor inactive, PP1 counter inactive and core dimer inh inactive.
O=C(CCCN1C(=O)/C(=C/c2ccco2)SC1=S)Nc1ccccc1C(=O)O was read as HCV NS3 hel inh 46, ZTA counter inactive, EBNA-1 inhibitor inactive, PP1 counter inactive, core dimer inh inactive, NS3 hel confirm 73 and FID counter trip inactive.
O=C(O)c1cccc(-n2c(/C=C/c3ccccc3)nc3ccccc3c2=O)c1 was read as HCV NS3 hel inh 53, ZTA counter inactive, EBNA-1 inhibitor inactive, PP1 counter inactive, core dimer inh inactive, NS3 hel confirm 53, FID counter trip inactive and DNA FID DR inactive.
`CCOC(=O)c1c(NC(=O)COC(=O)c2cnc(C)cn2)sc(C(=O)N(C)C)c1C` gave ZTA counter inactive, EBNA-1 inhibitor inactive, PP1 counter inactive and core dimer inh inactive.
Screening CCOc1ccc(/C=C2\SC(=S)N(NS(=O)(=O)c3ccccc3)C2=O)cc1OC returned HCV NS3 hel inh 42, ZTA counter inactive, EBNA-1 inhibitor inactive, PP1 counter inactive, core dimer inh inactive, NS3 hel confirm 79 and FID counter trip inactive.
CCCCCCSc1ccc(-c2nc3ccc(C)cn3c2NC2CCCCC2)cc1 was read as ZTA counter inactive, EBNA-1 inhibitor inactive, PP1 counter inactive and core dimer inh inactive.
For O=C(CSc1nc(=O)n2ccccc2n1)N1CCCc2ccccc21 the results were ZTA counter inactive, EBNA-1 inhibitor inactive, PP1 counter inactive and core dimer inh inactive.
For O=C(COc1ccc2c(-c3ccccc3)cc(=O)oc2c1)N[C@@H](Cc1c[nH]c2ccc(O)cc12)C(=O)O the results were HCV NS3 hel inh inactive, ZTA counter inactive, EBNA-1 inhibitor inactive, PP1 counter inactive and core dimer inh inactive.
Screening CC(C(=O)N1CCCCC1)N(C)CC(=O)Nc1cccc(F)c1 (stereo not given) returned ZTA counter inactive and PP1 counter inactive.
For O=C(O)c1cc(N2N=C(C(F)(F)F)/C(=C/C=C/c3ccco3)C2=O)ccc1Cl the results were HCV NS3 hel inh 61, NS3 hel confirm 80 and FID counter trip 71.
For COc1ccc(/C=C2\SC(=S)N(NS(=O)(=O)c3ccc(C)cc3)C2=O)c(OC)c1 the results were HCV NS3 hel inh 111, ZTA counter inactive, EBNA-1 inhibitor inactive, PP1 counter inactive, core dimer inh inactive, NS3 hel confirm 80 and FID counter trip inactive.
Screening COc1ccc(Cn2nnc3c(=O)[nH]c(C4CCN(S(=O)(=O)c5ccc(C)cc5)CC4)nc32)cc1 returned HCV NS3 hel inh inactive, ZTA counter inactive, EBNA-1 inhibitor inactive, PP1 counter inactive and core dimer inh inactive.
`S=c1[nH]nc(COc2ccccc2)n1/N=C/c1ccc(Br)cc1` gave HCV NS3 hel inh inactive, ZTA counter inactive, EBNA-1 inhibitor inactive, PP1 counter inactive and core dimer inh inactive.
`CCCCN(CCCC)c1ccc(C(=O)c2ccccc2C(=O)O)c(O)c1` gave HCV NS3 hel inh 60, ZTA counter inactive, EBNA-1 inhibitor inactive, PP1 counter 17, core dimer inh inactive, NS3 hel confirm 76 and FID counter trip inactive.
Cc1cc(/C=N/NC(=O)C(O)(c2ccccc2)c2ccccc2)c(C)n1-c1cccc(C(=O)O)c1 was read as HCV NS3 hel inh 51, ZTA counter inactive, EBNA-1 inhibitor inactive, PP1 counter inactive, core dimer inh inactive, NS3 hel confirm 72 and FID counter trip inactive.
`N#Cc1c(NC(=O)c2ccccc2Cl)n(Cc2ccccc2)c2nc3ccccc3nc12` gave HCV NS3 hel inh 41, ZTA counter inactive, EBNA-1 inhibitor inactive, PP1 counter 22, core dimer inh inactive, NS3 hel confirm 38 and FID counter trip inactive.
